Results: ChEMBL document CHEMBL4043093, “2-Oxo-3, 4-dihydropyrimido[4, 5-d]pyrimidinyl derivatives as new irreversible pan fibroblast growth factor receptor (FGFR) inhibitors” (Eur J Med Chem, 2017)

Columns and labels:
[1] = system: Tyrosine-protein kinase ABL1 (Homo sapiens), P00519 [F317L]; experiment: Inhibition of human non-phosphorylated ABL1 F317L mutant (S229 to K512 residues) expressed in HEK293 cells assessed as residual activity at 1000 nM after 30 mins by Kinomescan method relative to control; assay type: cell-based
Outline: (§1)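 KINOMEscan binding panel of 456 kinases, with the test compound at a single concentration of 1 µM. Read-out is Percent Control.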

[2] = biological target: Myotonin-protein kinase (Homo sapiens) (UniProt Q09013); experiment: Inhibition of wild-type human partial length DMPK (V47 to V415 residues) expressed in Escherichia coli BL21 assessed as residual activity at 1000 nM after 30 mins by Kinomescan method relative to control
[3] = system: Epidermal growth factor receptor (Homo sapiens), P00533 [G719S]; experiment: Inhibition of human partial length EGFR G719S mutant (R669 to V1011 residues) expressed in Escherichia coli BL21 assessed as residual activity at 1000 nM after 30 mins by Kinomescan method relative to control; outline: as §1
[4] = system: Epidermal growth factor receptor (Homo sapiens), P00533 [T790M]; experiment: Inhibition of human partial length EGFR T790M mutant (R669 to G1022 residues) expressed in HEK293 cells assessed as residual activity at 1000 nM after 30 mins by Kinomescan method relative to control; assay type: cell-based; outline: as §1
[5] = system: Receptor-type tyrosine-protein kinase FLT3 (Homo sapiens), P36888 [D835H]; experiment: Inhibition of human partial length FLT3 D835H mutant (V592 to Y969 residues) expressed in Escherichia coli BL21 assessed as residual activity at 1000 nM after 30 mins by Kinomescan method relative to control; outline: as §1
[6] = biological target: Hormonally up-regulated neu tumor-associated kinase (Homo sapiens) (UniProt P57058); experiment: Inhibition of wild-type human partial length HUNK (A31 to K354 residues) expressed in Escherichia coli BL21 assessed as residual activity at 1000 nM after 30 mins by Kinomescan method relative to control
[7] = biological target: Serine/threonine-protein kinase ICK (Homo sapiens) (UniProt Q9UPZ9); experiment: Inhibition of wild-type human partial length ICK (M1 to P314 residues) expressed in HEK293 cells assessed as residual activity at 1000 nM after 30 mins by Kinomescan method relative to control; assay type: cell-based
[8] = biological target: Tyrosine-protein kinase JAK1 (Homo sapiens) (UniProt P23458); experiment: Inhibition of wild-type human partial length JAK1 JH1 catalytic domain (V856 to K1154 residues) expressed in Escherichia coli BL21 assessed as residual activity at 1000 nM after 30 mins by Kinomescan method relative to control
[9] = system: Mast/stem cell growth factor receptor Kit (Homo sapiens), P10721 [L576P]; experiment: Inhibition of human partial length KIT L576P mutant (Y545 to D952 residues) expressed in Escherichia coli BL21 assessed as residual activity at 1000 nM after 30 mins by Kinomescan method relative to control; outline: as §1
[10] = biological target: Mitogen-activated protein kinase kinase kinase 1 (Homo sapiens) (UniProt Q13233); experiment: Inhibition of wild-type human partial length MAP3K1 (L1202 to W1512 residues) expressed in HEK293 cells assessed as residual activity at 1000 nM after 30 mins by Kinomescan method relative to control; assay type: cell-based
[11] = biological target: Dual specificity mitogen-activated protein kinase kinase 7 (Homo sapiens) (UniProt O14733); experiment: Inhibition of wild-type human full length MKK7 (M1 to R419 residues) expressed in HEK293 cells assessed as residual activity at 1000 nM after 30 mins by Kinomescan method relative to control; assay type: cell-based
Outline: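 Single-concentration screen at 1 µM across a 456-kinase KINOMEscan panel. The read-out is Percent Control for each kinase.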

[12] = biological target: Macrophage-stimulating protein receptor (Homo sapiens) (UniProt Q04912); experiment: Inhibition of wild-type human partial length MST1R (I1057 to L1363 residues) expressed in Escherichia coli BL21 assessed as residual activity at 1000 nM after 30 mins by Kinomescan method relative to control
[13] = biological target: Serine/threonine-protein kinase Nek1 (Homo sapiens) (UniProt Q96PY6); experiment: Inhibition of wild-type human partial length NEK1 (M1 to K278 residues) expressed in Escherichia coli BL21 assessed as residual activity at 1000 nM after 30 mins by Kinomescan method relative to control
[14] = system: Phosphatidylinositol 4,5-bisphosphate 3-kinase catalytic subunit alpha isoform (Homo sapiens), P42336 [M1043I]; experiment: Inhibition of human partial length PIK3CA M1043I mutant (R108 to N1068 residues) expressed in HEK293 cells assessed as residual activity at 1000 nM after 30 mins by Kinomescan method relative to control; assay type: cell-based
Outline: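 Single-point screen at a fixed 1 µM, run within a 456-kinase DiscoveRx KINOMEscan panel. Each kinase's read-out is Percent Control, i.e. signal relative to a control without compound. Hits were scored by a Percent Control < 35 cut-off, and an S(35) selectivity score was calculated across the non-mutant kinases.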

[15] = biological target: Phosphatidylinositol 5-phosphate 4-kinase type-2 beta (Homo sapiens) (UniProt P78356); experiment: Inhibition of wild-type human full length PIP5K2B (M1 to T416 residues) expressed in Escherichia coli BL21 assessed as residual activity at 1000 nM after 30 mins by Kinomescan method relative to control
Outline: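 Single-concentration screen at 1 µM against a 456-kinase panel (KINOMEscan). Read-out is Percent Control for each kinase. Across the 403 non-mutant kinases, an S(35) selectivity score was derived as the fraction of kinases with Percent Control < 35.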

[16] = biological target: Serine/threonine-protein kinase PLK3 (Homo sapiens) (UniProt Q9H4B4); experiment: Inhibition of wild-type human partial length PLK3 (A42 to L334 residues) expressed in HEK293 cells assessed as residual activity at 1000 nM after 30 mins by Kinomescan method relative to control; assay type: cell-based
[17] = biological target: Ribosomal protein S6 kinase alpha-4 (Homo sapiens) (UniProt O75676); experiment: Inhibition of wild-type human partial length N-terminal RPS6KA4 kinase domain 1 expressed in Escherichia coli BL21 assessed as residual activity at 1000 nM after 30 mins by Kinomescan method relative to control
[18] = biological target: Angiopoietin-1 receptor (Homo sapiens) (UniProt Q02763); experiment: Inhibition of wild-type human partial length TIE2 (N804 to T1112 residues) expressed in Escherichia coli BL21 assessed as residual activity at 1000 nM after 30 mins by Kinomescan method relative to control
[19] = biological target: Non-receptor tyrosine-protein kinase TYK2 (Homo sapiens) (UniProt P29597); experiment: Inhibition of wild-type human partial length TYK2 JH1 catalytic domain (V877 to C1187 residues) expressed in HEK293 cells assessed as residual activity at 1000 nM after 30 mins by Kinomescan method relative to control; assay type: cell-based
[20] = biological target: Mitogen-activated protein kinase kinase kinase 20 (Homo sapiens) (UniProt Q9NYL2); experiment: Inhibition of wild-type human partial length ZAK (M1 to L331 residues) expressed in Escherichia coli BL21 assessed as residual activity at 1000 nM after 30 mins by Kinomescan method relative to control

Phosphatidylinositol 5-phosphate 4-kinase type-2 beta (Homo sapiens), sequence (P78356 whole entry, the tested form may be a part): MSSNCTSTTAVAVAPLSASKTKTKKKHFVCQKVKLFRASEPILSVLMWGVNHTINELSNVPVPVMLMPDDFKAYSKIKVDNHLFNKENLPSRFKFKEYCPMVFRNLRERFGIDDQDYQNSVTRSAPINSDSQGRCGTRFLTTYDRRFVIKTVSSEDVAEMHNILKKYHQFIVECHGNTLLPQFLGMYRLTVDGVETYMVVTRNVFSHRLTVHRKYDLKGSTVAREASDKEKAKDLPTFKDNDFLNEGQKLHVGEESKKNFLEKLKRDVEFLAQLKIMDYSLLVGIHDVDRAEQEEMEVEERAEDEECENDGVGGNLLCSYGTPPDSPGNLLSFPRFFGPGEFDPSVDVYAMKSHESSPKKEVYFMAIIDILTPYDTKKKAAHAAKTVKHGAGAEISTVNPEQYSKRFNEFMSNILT
Serine/threonine-protein kinase ICK (Homo sapiens), sequence (Q9UPZ9 whole entry, the tested form may be a part): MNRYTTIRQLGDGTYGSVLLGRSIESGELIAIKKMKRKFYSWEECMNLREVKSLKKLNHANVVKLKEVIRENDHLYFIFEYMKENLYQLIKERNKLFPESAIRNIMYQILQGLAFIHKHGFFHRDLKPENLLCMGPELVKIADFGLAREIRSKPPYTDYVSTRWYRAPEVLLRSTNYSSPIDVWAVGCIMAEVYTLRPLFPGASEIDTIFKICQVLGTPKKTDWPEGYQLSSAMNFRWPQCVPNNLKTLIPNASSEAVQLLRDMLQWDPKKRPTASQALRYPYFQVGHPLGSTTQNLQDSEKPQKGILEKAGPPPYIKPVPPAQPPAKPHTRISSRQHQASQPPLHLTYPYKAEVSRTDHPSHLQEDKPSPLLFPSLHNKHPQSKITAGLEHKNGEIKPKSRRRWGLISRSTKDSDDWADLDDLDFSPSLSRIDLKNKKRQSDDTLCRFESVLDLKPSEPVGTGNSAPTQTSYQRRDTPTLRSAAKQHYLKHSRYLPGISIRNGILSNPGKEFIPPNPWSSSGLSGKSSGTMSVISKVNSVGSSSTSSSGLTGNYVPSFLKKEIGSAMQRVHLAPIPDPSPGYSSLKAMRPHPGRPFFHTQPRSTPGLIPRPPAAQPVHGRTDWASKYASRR
Macrophage-stimulating protein receptor (Homo sapiens), sequence (Q04912 25-304 limits assumed): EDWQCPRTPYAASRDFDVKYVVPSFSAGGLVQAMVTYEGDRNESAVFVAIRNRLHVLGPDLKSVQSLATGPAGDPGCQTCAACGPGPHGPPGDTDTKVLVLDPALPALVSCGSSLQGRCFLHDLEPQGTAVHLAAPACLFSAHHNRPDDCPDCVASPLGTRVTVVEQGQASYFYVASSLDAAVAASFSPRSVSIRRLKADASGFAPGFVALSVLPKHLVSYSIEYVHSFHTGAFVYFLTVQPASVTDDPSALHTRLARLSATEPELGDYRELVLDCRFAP
Macrophage-stimulating protein receptor (Homo sapiens), sequence (Q04912 310-1400 limits assumed): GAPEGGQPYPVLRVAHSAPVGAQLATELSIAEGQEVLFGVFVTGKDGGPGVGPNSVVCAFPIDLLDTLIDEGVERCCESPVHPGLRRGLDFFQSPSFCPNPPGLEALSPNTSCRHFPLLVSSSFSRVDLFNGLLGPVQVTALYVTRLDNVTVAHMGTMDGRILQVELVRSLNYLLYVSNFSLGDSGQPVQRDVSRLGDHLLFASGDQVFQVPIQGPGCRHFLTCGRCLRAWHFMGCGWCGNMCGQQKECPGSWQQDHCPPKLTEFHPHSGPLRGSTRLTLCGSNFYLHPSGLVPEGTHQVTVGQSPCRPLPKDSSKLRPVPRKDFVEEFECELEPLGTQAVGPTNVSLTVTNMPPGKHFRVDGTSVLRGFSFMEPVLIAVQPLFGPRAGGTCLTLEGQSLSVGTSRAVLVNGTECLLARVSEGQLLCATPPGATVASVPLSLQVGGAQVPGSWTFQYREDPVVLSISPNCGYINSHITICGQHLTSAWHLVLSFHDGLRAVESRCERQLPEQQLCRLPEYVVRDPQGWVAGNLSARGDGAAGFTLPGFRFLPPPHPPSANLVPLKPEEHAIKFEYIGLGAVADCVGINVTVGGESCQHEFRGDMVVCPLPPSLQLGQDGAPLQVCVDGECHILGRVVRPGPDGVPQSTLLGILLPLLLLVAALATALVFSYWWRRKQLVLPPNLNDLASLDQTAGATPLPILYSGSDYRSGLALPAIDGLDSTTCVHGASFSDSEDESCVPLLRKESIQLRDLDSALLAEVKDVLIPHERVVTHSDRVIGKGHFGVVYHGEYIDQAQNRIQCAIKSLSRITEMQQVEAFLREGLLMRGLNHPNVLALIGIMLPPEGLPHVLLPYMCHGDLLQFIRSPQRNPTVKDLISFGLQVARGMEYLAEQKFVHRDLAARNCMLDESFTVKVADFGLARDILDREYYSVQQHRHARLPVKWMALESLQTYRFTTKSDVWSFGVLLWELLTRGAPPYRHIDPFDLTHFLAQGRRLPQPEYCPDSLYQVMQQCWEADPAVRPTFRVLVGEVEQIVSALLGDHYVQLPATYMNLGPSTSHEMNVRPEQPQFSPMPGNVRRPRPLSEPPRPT
Tyrosine-protein kinase ABL1 (Homo sapiens), P00519 [F317L], sequence (P00519 whole entry F317L, the tested form may be a part): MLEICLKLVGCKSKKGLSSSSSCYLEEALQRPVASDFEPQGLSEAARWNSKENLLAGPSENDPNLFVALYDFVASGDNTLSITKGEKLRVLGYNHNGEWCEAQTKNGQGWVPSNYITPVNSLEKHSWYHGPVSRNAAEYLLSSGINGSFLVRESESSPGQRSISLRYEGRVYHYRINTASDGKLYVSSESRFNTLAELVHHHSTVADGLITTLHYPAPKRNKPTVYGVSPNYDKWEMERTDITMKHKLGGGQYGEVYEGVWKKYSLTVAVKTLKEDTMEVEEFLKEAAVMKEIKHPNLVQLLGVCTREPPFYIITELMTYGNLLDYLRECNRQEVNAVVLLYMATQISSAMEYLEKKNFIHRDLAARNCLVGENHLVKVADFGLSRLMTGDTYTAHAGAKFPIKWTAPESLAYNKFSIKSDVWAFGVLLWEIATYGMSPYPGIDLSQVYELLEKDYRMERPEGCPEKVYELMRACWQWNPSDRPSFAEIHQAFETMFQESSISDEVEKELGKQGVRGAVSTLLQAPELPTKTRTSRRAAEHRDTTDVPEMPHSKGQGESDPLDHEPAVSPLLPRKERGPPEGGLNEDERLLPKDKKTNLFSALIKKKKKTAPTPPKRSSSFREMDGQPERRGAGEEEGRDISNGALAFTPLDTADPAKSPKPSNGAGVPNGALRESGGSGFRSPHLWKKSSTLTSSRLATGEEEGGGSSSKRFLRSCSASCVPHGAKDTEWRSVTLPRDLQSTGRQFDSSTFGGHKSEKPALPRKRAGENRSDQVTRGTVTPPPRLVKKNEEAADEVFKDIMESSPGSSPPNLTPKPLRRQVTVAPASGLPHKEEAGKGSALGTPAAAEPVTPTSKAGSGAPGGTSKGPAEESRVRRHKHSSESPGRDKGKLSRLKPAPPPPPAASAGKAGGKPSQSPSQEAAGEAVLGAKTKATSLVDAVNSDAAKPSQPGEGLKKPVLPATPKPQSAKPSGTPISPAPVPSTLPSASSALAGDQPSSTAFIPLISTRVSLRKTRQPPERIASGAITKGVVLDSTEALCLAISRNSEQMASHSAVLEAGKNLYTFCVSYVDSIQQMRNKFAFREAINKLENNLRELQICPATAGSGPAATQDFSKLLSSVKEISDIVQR
Myotonin-protein kinase (Homo sapiens), sequence (Q09013 whole entry, the tested form may be a part): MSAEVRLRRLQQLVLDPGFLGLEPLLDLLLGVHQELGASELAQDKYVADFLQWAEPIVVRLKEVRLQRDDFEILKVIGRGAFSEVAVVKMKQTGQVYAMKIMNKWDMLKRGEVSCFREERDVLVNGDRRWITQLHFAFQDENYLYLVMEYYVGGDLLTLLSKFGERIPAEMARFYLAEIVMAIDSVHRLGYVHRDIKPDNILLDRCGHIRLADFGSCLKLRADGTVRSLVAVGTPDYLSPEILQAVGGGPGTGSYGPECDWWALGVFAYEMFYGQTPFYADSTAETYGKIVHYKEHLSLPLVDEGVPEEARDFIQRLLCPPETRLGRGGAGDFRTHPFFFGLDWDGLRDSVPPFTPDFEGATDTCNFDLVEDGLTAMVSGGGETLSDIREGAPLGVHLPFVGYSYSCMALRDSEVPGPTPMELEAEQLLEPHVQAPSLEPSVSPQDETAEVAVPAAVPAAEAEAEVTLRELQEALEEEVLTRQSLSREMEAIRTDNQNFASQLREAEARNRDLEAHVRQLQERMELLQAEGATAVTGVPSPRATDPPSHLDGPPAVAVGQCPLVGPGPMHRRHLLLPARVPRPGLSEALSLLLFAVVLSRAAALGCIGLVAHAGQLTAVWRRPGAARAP
Hormonally up-regulated neu tumor-associated kinase (Homo sapiens), sequence (P57058 whole entry, the tested form may be a part): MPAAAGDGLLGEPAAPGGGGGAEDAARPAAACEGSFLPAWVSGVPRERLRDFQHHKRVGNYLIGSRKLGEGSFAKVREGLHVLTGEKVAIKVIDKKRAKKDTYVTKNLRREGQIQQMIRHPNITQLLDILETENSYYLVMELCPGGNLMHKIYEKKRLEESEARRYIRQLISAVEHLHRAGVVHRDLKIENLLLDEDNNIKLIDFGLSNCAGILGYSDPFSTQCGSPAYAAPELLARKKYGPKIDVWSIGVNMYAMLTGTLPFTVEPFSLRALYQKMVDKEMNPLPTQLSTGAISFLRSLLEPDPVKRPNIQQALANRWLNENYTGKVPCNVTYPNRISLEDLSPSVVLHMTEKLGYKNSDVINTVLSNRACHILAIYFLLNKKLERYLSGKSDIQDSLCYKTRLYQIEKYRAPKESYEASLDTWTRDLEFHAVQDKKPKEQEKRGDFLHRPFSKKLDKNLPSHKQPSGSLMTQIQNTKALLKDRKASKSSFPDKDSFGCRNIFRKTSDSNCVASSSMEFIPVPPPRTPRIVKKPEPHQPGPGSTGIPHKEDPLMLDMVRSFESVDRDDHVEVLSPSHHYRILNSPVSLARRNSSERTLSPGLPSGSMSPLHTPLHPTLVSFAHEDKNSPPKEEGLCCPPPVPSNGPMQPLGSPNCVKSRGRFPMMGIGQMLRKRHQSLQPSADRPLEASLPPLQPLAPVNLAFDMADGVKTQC

Molecule `COc1cc(OC)c(Cl)c(N2Cc3cnc(Nc4ccc(F)cc4)nc3N(C3CCN(C(=O)/C=C/CN(C)C)CC3)C2=O)c1Cl` has an Activity [1] of 96%, an Activity [2] of 100% and an Activity [3] of 87%. The Activity [4] was 94%, the Activity [5] was 100% and the Activity [6] was 100%. For the same molecule, the Activity [7] was 100%, the Activity [8] was 93% and the Activity [9] was 2.6%. It also gave an Activity [10] of 100%, an Activity [11] of 100% and an Activity [12] of 95%. For the same molecule, the Activity [13] was 73%, the Activity [14] was 95% and the Activity [15] was 100%. It also gave an Activity [16] of 99%, an Activity [17] of 97% and an Activity [18] of 26%. The Activity [19] was 83% and the Activity [20] was 98%.
